Measured values as given in PMC9768356 (iScience, 2022).

What was measured:
[1] = test system: YAP; test: YAP activation in BMDMs; format: cell-based, mice; conditions: E. coli 12 h, n = 4 per group
How it was run: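 Bone marrow cells from Fpn^flox/flox or Fpn^LysM/LysM mice were erythrocyte-lysed and grown in DMEM/10% FBS with 10 ng/mL GM-CSF. Nonadherent cells were replated after 24 h and cultured 7 days, with medium changed every 3 days. Cells were infected with E. coli (12 h) with DFO (100 μM, 12 h). Lysates were blotted for P-YAP and YAP (1:1000 each) with a β-actin control (1:5000); n = 4.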

[2] = test system: Areg; test: Areg protein in BMDMs; format: cell-based, mice; conditions: n = 4 per group
How it was run: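 BMDMs: bone marrow cells from mouse hind legs, erythrocytes lysed, grown in DMEM with 10% FBS and 10 ng/mL GM-CSF at 37°C and 5% CO2. Non-adherent cells replated after 24 h and cultured 7 days, medium changed every 3 days. Cells were infected with E. coli and harvested at 12 h. Iron-loading agent 100 μM for 20 h or iron chelator 100 μM for 12 h. Lysis in RIPA, BCA protein assay, 20 or 40 μg on 12% SDS-PAGE, PVDF. Anti-Areg 1:1000 with β-actin loading control (1:5000), HRP secondaries 1:5000, ECL detection. Supernatant Areg by ELISA. n = 4 per group.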

[3] = cited from earlier work

Which results are given for `CC(=O)N(O)CCCCCNC(=O)CCC(=O)N(O)CCCCCNC(=O)CCC(=O)N(O)CCCCCN` [DFO, desferrioxamine]?
YAP activity, Fpn^LysM/LysM BMDMs, DFO ([1]; Fpn^LysM/LysM BMDMs, DFO 100 μM, 12 h): decreased YAP activity; YAP activity, Fpn^flox/flox BMDMs, DFO ([1]; Fpn^flox/flox BMDMs, DFO 100 μM, 12 h): decreased YAP activity; protein levels of Areg, Fpn^LysM/LysM BMDMs, DFO ([2]; Fpn^LysM/LysM BMDMs, E. coli 12 h, DFO 100 μM, 12 h): decreased YAP activity and the protein levels of Areg; protein levels of Areg, Fpn^flox/flox BMDMs, DFO ([2]; Fpn^flox/flox BMDMs, E. coli 12 h, DFO 100 μM, 12 h): decreased YAP activity and the protein levels of Areg

Which “prevention of bacterial dissemination” value ([3]; by limiting extracellular iron availability) does the source give for `CC[C@H](C)[C@@H]1NC(=O)[C@@H](NC(=O)[C@@H](NC(=O)[C@@H]2CCCN2C(=O)[C@H](Cc2ccccc2)NC(=O)[C@H](Cc2c[nH]cn2)NC(=O)[C@@H](NC(=O)[C@@H](N)CC(=O)O)[C@@H](C)O)[C@@H](C)CC)CSSC[C@@H](C(=O)N[C@@H](CCCCN)C(=O)N[C@H](C(=O)O)[C@@H](C)O)NC(=O)[C@@H]2CSSC[C@@H]3NC(=O)[C@@H]4CSSC[C@H](NC(=O)[C@H](Cc5ccccc5)NC1=O)C(=O)N[C@@H](CSSC[C@H](NC(=O)[C@H](CCCCN)NC(=O)[C@H](CO)NC(=O)[C@H](CCCNC(=N)N)NC(=O)[C@H](Cc1c[nH]cn1)NC3=O)C(=O)NCC(=O)N[C@@H](CCSC)C(=O)N2)C(=O)NCC(=O)N4` [Hepcidin] here?
The value was “prevent bacterial dissemination by limiting extracellular iron availability”.

And the pharmacokinetics [3]?
The pharmacokinetics was “poor pharmacokinetics”.

What does the source list for ferric ammonium citrate?
activation of YAP signaling, Fpn^flox/flox BMDMs, FAC ([1]; Fpn^flox/flox BMDMs, FAC 100 μM, 20 h): significantly facilitated the activation of YAP signaling; production and secretion of Areg, Fpn^flox/flox BMDMs, FAC ([2]; Fpn^flox/flox BMDMs, E. coli 12 h, FAC 100 μM, 20 h): promoted the production and secretion of Areg

For verteporfin, which “protein levels of macrophage-derived Areg (YAP inhibition)” value ([2]; BMDMs and supernatant, 12 h after E. coli infection) is on record?
Its value is “dramatically downregulated the protein levels of macrophage-derived Areg”.
